Measured values: ChEMBL document CHEMBL4725371, “A Novel Redox Modulator Induces a GPX4-Mediated Cell Death That Is Dependent on Iron and Reactive Oxygen Species” (J Med Chem, 2020)
pIC50: −log10 of the molar value. The source made the active and inactive calls. The calls are words filed in the database; no cut-off is given here.

Key:
[1] = system: BXPC-3; assay: Cytotoxicity against human BXPC-3 cells measured after 72 hrs by MTT assay; type: functional, cell-based; conditions: BXPC-3, 72 h
How it was run: (§1)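 Cells were kept in RPMI 1640 with 10% FBS at 37 °C, 5% CO₂, under 35 passages. Cells were seeded, attached overnight and treated with compound or DMSO for 72 h. MTT was added at 0.3 mg/mL for 3 h, then dissolved in DMSO and read as absorbance at 570 nm. IC50 was fitted from the curve. Values are mean ± sd of three independent experiments.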

[2] = system: MIA PaCa-2; assay: Cytotoxicity against human MIA PaCa-2 cells measured after 72 hrs by MTT assay; type: functional, cell-based; conditions: MIA PaCa-2, 72 h; how it was run: as §1
[3] = system: PANC-1; assay: Cytotoxicity against human PANC-1 cells measured after 72 hrs by MTT assay; type: functional, cell-based; conditions: PANC-1, 72 h; how it was run: as §1
[4] = Drug level in CD-1 mouse colon at 20 mg/kg, po measured after 1 hr by LC-MS/MS analysis; type: ADME, organism-based; conditions: in vivo
How it was run: (§2)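 Mice received 20 mg/kg PO or 10 mg/kg IV. Organs were collected after 1 h and homogenised in five-fold dissociation solvent. Homogenate was mixed with acetonitrile and internal standard and centrifuged at 3500 g for 10 min. Supernatant was analysed by LC-MS.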

[5] = Half life in mouse liver microsomes at 10 uM in presence of NADPH by LC-MS/MS analysis; type: ADME, Microsome; conditions: microsomes, 10 µM
How it was run: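 Compound (10 μM working solution in 0.1 M phosphate buffer with 3.3 mM MgCl₂) was incubated with mouse liver microsomes and NADPH. Verapamil served as reference. Samples were taken at 0, 5, 10, 15, 30, 45 and 60 min and centrifuged at 3500 g. Supernatant was run by LC-MS/MS. t1/2 came from the slope of ln(peak area ratio) against time.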

[6] = Drug metabolism in CD-1 mouse plasma assessed as hydroxylation at 10 mg/kg, iv measured after 15 mins by LC-MS/MS analysis; type: ADME, organism-based; conditions: in vivo, 0.25 h
[7] = system: CT26; assay: Antitumor activity against mouse CT26 cells implanted in Balb/c mouse assessed as tumor shrinkage at 10 mg/kg, iv administered three times weekly for 17 days measured 4 hrs post-last dose; type: functional, organism-based; conditions: time 17.0 day
How it was run: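 Female Balb/c mice aged 5–6 weeks, implanted subcutaneously in right flank with 1 × 10⁶ CT-26 cells in DPBS. Dosing began 7 days later with randomisation (n = 5/group, mean tumour 97–117 mm³). IV dosing was 3 times weekly and IP dosing was given. Vehicle control given daily IP. Mice were euthanised four hours post-dose after 17 days of dosing.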

[8] = target: T1, Phospholipid hydroperoxide glutathione peroxidase GPX4 (Homo sapiens) (UniProt P36969); assay: Binding affinity to GPX4 in human PANC-1 cells assessed as protein destabilization by measuring reduction in melting temperature at 100 uM measured after 1 hr by thermal shift assay; type: cell-based
T1 sequence (whole entry): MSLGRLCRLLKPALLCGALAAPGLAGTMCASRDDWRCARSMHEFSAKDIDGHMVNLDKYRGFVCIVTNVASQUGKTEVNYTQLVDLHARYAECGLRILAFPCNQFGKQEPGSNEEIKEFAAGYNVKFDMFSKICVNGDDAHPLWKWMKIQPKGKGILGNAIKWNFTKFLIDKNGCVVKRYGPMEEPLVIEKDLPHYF

[9] = Drug level in CD-1 mouse colon at 10 mg/kg, iv measured after 1 hr by LC-MS/MS analysis; type: ADME, organism-based; conditions: in vivo; how it was run: as §2
[10] = system: MIA PaCa-2; assay: Down regulation of PNPT1 expression in human MIA PaCa-2 cells at 3 times IC50 measured after 4 hrs by proteomics analysis; type: functional, cell-based
[11] = Plasma concentration in CD-1 mouse at 20 mg/kg, po measured after 7 hrs by LC-MS/MS analysis; type: ADME, organism-based
How it was run: (§3)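 CD-1 mice dosed IP at 10 mg/kg or PO at 20 mg/kg, n=2 per route. Blood taken with heparinized pipettes at 0.5, 2, 4 and 7 h and spun at 15,000 rpm for 10 min. Plasma stored at −80 °C, then measured by LC-MS/MS.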

[12] = Half life in human plasma at 500 uM by LC-MS/MS analysis; type: ADME, cell-free
How it was run: (§4)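 Compound (500 μM DMSO stock) was added at 1 μL per 500 μL pooled plasma. Samples were taken at 0, 0.17, 0.5, 1, 2 and 4 h and centrifuged at 3500 g for 10 min. Supernatant was run by LC-MS/MS. t1/2 came from the slope of ln(compound/internal standard peak area) against time.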

[13] = Plasma concentration in CD-1 mouse at 10 mg/kg, ip measured after 7 hrs by LC-MS/MS analysis; type: ADME, organism-based; how it was run: as §3
[14] = Drug metabolism in CD-1 mouse plasma assessed as hydroxylation at 20 mg/kg, po measured after 15 mins by LC-MS/MS analysis; type: ADME, organism-based; conditions: in vivo, 0.25 h
[15] = system: MIA PaCa-2; assay: Down regulation of LRPPRC expression in human MIA PaCa-2 cells at 3 times IC50 measured after 4 hrs by proteomics analysis; type: functional, cell-based
[16] = Half life in mouse plasma at 500 uM by LC-MS/MS analysis; type: ADME, cell-free; how it was run: as §4
[17] = system: MIA PaCa-2; assay: Induction of reactive oxygen species in human MIA PaCa-2 cells at 5 to 10 uM measured after 30 mins in presence of N-acetylcysteine by CM-H2DCFDA dye based fluorescence assay; type: functional, cell-based; conditions: dose microM 5-10, time 30.0 min
How it was run: (§5)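 1.8 × 10⁴ cells per well were attached overnight, then loaded with 10 μM CM-H2DCFDA in HBSS for 40 min at 37 °C and washed. Compounds were added in HBSS. Fluorescence was read at Ex 483 / Em 530 nm. TBHP was the positive control. NAC at 3 mM was used where stated.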

[18] = system: MIA PaCa-2; assay: Induction of reactive oxygen species in human MIA PaCa-2 cells at 5 to 10 uM measured up to 4 hrs by CM-H2DCFDA dye based fluorescence assay; type: functional, cell-based; conditions: dose microM 5-10, time hrs <=4; how it was run: as §5
[19] = system: MIA PaCa-2; assay: Induction of ferroptosis in human MIA PaCa-2 cells assessed as increase in lipid peroxidation measured after 24 hrs by C11-BODIPY dye based fluorescence assay; type: functional, cell-based
How it was run: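 MIA PaCa-2 cells were treated for the set time, then given 10 μM C11-BODIPY for 30 min at 37 °C and washed. Fluorescence was read at 581/591 nm (reduced dye) and 488/510 nm (oxidized dye). The intensity ratio was compared by unpaired t-test.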

[20] = system: MIA PaCa-2; assay: Cytotoxicity against human MIA PaCa-2 cells transfected with GPX4 siRNA measured after 72 hrs by MTT assay; type: functional, cell-based
[21] = Drug level in mouse plasma treated with QD394 at 500 uM measured after 0.5 hrs by LC-MS/MS analysis
[22] = system: MIA PaCa-2; assay: Induction of ferroptosis in human MIA PaCa-2 cells assessed as increase in lipid peroxidation at 100 uM measured after 24 hrs by C11-BODIPY dye based fluorescence assay; type: functional, cell-based
How it was run: (§6)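 MIA PaCa-2 cells (RPMI 1640, 10% FBS, 37 °C, 5% CO2) exposed to compound for the set time, then 10 μM C11-BODIPY added for 30 min at 37 °C. After two DPBS washes, read in HBSS at 581/591 nm (reduced dye) and 488/510 nm (oxidized dye); emission ratio calculated, unpaired Student's t-test.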

[23] = system: MIA PaCa-2; assay: Induction of reactive oxygen species in human MIA PaCa-2 cells at 200 uM measured after 30 mins in presence of N-acetylcysteine by CM-H2DCFDA dye based fluorescence assay; type: functional, cell-based
How it was run: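 MIA PaCa-2 cells seeded at 1.8 × 10⁴/well, attached overnight, then loaded with 10 μM CM-H2DCFDA in HBSS for 40 min at 37 °C. Washed twice with warm DPBS; compounds added in HBSS. N-acetylcysteine used at 3 mM. Fluorescence read at Ex 483 / Em 530 nm, with the 30 min point taken. Unpaired t-test.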

[24] = system: MIA PaCa-2; assay: Induction of ferroptosis in human MIA PaCa-2 cells assessed as increase in lipid peroxidation at 20 to 40 uM measured after 24 hrs by C11-BODIPY dye based fluorescence assay; type: functional, cell-based; conditions: dose microM 20-40, time 24.0 hrs; how it was run: as §6
[25] = system: MIA PaCa-2; assay: Inhibition glutathione synthesis in human MIA PaCa-2 cells at 1 to 2 uM measured after 2 to 4 hrs by GSH/GSSG-glo assay; type: functional, cell-based; conditions: dose microM 1-2, time hrs 2-4
How it was run: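 GSH/GSSG-Glo luminescent assay: 15,000–20,000 MIA PaCa-2 cells per well, attached overnight, treated 2 h and 4 h. Cells were lysed with total or oxidized glutathione reagent, then luciferin generation (30 min, room temperature) and detection reagents added. Luminescence was read after 15 min. Ratio was computed from net RLU as (total − GSSG)/(GSSG/2).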

O=C1C(Nc2ccc(-c3cc(Cl)cc(Cl)c3)cc2)=CC(=O)c2ncncc21
pIC50 [1]: 5.48 | pIC50 [2]: 5.51 | pIC50 [3]: 5.72

CC1=C(Nc2ccc(N3CCN(C)CC3)cc2)C(=O)c2cncnc2C1=O
pIC50 [1]: 6.06 | Drug uptake [4]: 0.3 mg/kg | t1/2 [5]: 0.743 h | Drug metabolism [6]: Metabolite_Detected | Activity [7]: Active | Activity [8]: Dose-dependent effect | Drug uptake [9]: 0.3 mg/kg | Activity [10]: Active | concentration at 7 h [11]: 3.4 ng/mL | half-life at 500 µM [12]: > 2 h | concentration at 7 h [13]: 6.7 ng/mL | Drug metabolism [14]: Metabolite_Detected | pIC50 [2]: 5.44 | Activity [15]: Active | half-life at 500 µM [16]: > 2 h | pIC50 [3]: 6.42 | Activity [17]: inactive | Activity [18]: Active | Activity [19]: Dose-dependent effect | Activity [20]: inactive

CN1CCN(c2ccc(NC3=C(SCC(N)C(=O)O)C(=O)c4ncncc4C3=O)cc2)CC1 (centres undefined)
Drug uptake [21]: Active

CC(C)(C)OO
Activity [22]: Active | Activity [23]: inactive

COc1c(Nc2ccc(N3CCN(C)CC3)cc2)cc(OC)c2ncncc12
Drug uptake [21]: Active

CCOc1ccccc1-n1c(C(C)N2CCN(C(=O)COc3ccc(Cl)cc3)CC2)nc2ccccc2c1=O (centres undefined)
Activity [24]: Active

O=C1C(Nc2ccc(N3CCCCC3)cc2)=CC(=O)c2ncncc21
pIC50 [1]: 5.60 | pIC50 [2]: 5.62 | pIC50 [3]: 5.85

CCCCS(=N)(=O)CCC(N)C(=O)O (centres undefined)
inhibition [25]: Active

CN1CCN(c2ccc(NC3=CC(=O)c4ncncc4C3=O)cc2)C(O)C1 (centres undefined)
Drug uptake [21]: Active

O=C1C(Nc2cccc3c2Cc2ccccc2-3)=CC(=O)c2ncncc21
pIC50 [1]: 5.35 | pIC50 [2]: 5.51 | pIC50 [3]: 5.33

O=C1C(Nc2ccc3c(c2)Cc2ccccc2-3)=CC(=O)c2ncncc21
pIC50 [1]: 5.59 | pIC50 [2]: 5.66 | pIC50 [3]: 5.80
